Several values for one entry are separate records, joined by “and”; a condition that tells them apart may be missing. Identical values can stand only once. Like-named read-outs stand apart in the source and are kept apart here.
Legend:
[1] = Safety assessment: treatment-emergent adverse events; assay type: in vivo, human; conditions: single oral 375 mg
Procedure, shortened: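 Open-label, nonrandomized, parallel-group Phase 1 study in adults with mild, moderate or severe renal impairment (severe excluded if hemodialysis-dependent) and normal renal function. Normal-function controls were matched to moderate-impairment participants by sex, age (± 5 years) and BMI (± 10%). Each received a single oral 375 mg dose as three 125-mg tablets. TEAEs were recorded for nature, frequency and severity, and coded by MedDRA v25.0 System Organ Class/Preferred Term in all treated participants.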

[2] = 750 mg once followed by 250 mg once daily for 4 days (750/250 mg); cited from earlier work
[3] = system: multidrug and toxin extrusion (MATE) 1; conditions: in vitro; cited from earlier work
plasma protein [4] = conditions: hamsters; cited from earlier work
[5] = for AUC0–last GLS mean ratio / t1/2,z GLS mean ratio / Ae (cumulative amount excreted unchanged in urine) / CL/F / Feu (fraction of dose excreted unchanged into urine): single oral 375 mg; for Ae (cumulative amount excreted unchanged in urine) / CL/F / Feu (fraction of dose excreted unchanged into urine): geometric mean (CV%)
[6] = system: organic cation transporter (OCT) 2; conditions: in vitro; cited from earlier work
plasma protein [7] = test: Unbound fraction in plasma; assay type: in vivo; conditions: human, oral, 375 mg, protein binding rate (= [1 − unbound fraction] × 100), humans
plasma protein [8] = conditions: mice; cited from earlier work
MATE-2K = conditions: in vitro; cited from earlier work
[9] = mild impairment/normal function
[10] = moderate impairment/normal function
[11] = severe impairment/normal function

Cn1cnc(Cn2c(=O)[nH]/c(=N\c3cc4cn(C)nc4cc3Cl)n(Cc3cc(F)c(F)cc3F)c2=O)n1 [ensitrelvir]
Any treatment-related TEAE ([1]; mild renal impairment (N = 8)): 1 (12.5) n (%)
Any treatment-related TEAE ([1]; moderate renal impairment (N = 8)): 1 (12.5) n (%)
severity category of all TEAEs and treatment-related TEAEs ([1]; all groups): mild or moderate
tolerability [2]: demonstrated tolerability
substrate for MATE1 [3]: not a substrate
protein binding rate (plasma protein [4]): 98.3%
AUC0–last GLS mean ratio [5, 9]: 1.4303
t1/2,z GLS mean ratio [5, 9]: 1.19 and 1.1855
Ae (cumulative amount excreted unchanged in urine) ([5]; mild renal impairment): 45.7 (44.7) mg
CL/F ([5]; mild renal impairment): 0.262 (20.8) L/h
Feu (fraction of dose excreted unchanged into urine) ([5]; mild renal impairment): 12.2 (44.7) %
AUC0–last GLS mean ratio [5, 10]: 1.4780
t1/2,z GLS mean ratio [5, 10]: 1.24 and 1.2434
Ae (cumulative amount excreted unchanged in urine) ([5]; moderate renal impairment): 58.6 (20.6) mg
CL/F ([5]; moderate renal impairment): 0.253 (26.0) L/h
Feu (fraction of dose excreted unchanged into urine) ([5]; moderate renal impairment): 15.6 (20.6) %
Ae (cumulative amount excreted unchanged in urine) ([5]; normal renal function): 54.8 (29.5) mg
CL/F ([5]; normal renal function): 0.376 (26.0) L/h
Feu (fraction of dose excreted unchanged into urine) ([5]; normal renal function): 14.6 (29.5) %
increased AUC level with renal impairment ([5]; renal impairment vs normal renal function): < 2 fold
AUC0–last GLS mean ratio [5, 11]: 1.5475
t1/2,z GLS mean ratio [5, 11]: 1.61 and 1.6072
Ae (cumulative amount excreted unchanged in urine) ([5]; severe renal impairment): 49.2 (26.5) mg
CL/F ([5]; severe renal impairment): 0.235 (26.1) L/h
Feu (fraction of dose excreted unchanged into urine) ([5]; severe renal impairment): 13.1 (26.5) %
substrate for OCT2 [6]: not a substrate
fraction unbound (plasma protein [7]): 0.983 to 0.988
protein binding rate (plasma protein [8]): 97.6%
substrate for MATE-2K (MATE-2K): not a substrate

Source: publication PMC10965878 (Infectious Diseases and Therapy, 2024)
